Data published in ChEMBL document CHEMBL1148398, “Design, synthesis, and biological evaluation of thio-containing compounds with serum HDL-cholesterol-elevating properties” (2004).

Legend:
Rattus norvegicus [1] = test: Effect of compound on serum apolipoprotein A1 concentration in chow-fed male rats at a dose of 100 mg/kg/day; assay type: functional, organism-based
Method in brief: (§1)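 Separate dose-response study in male Sprague–Dawley CD rats, 60–80 g, on chow. Oral gavage once daily for 4 days in 1.3% Tween 80 / 0.25% CMC; fasted overnight, bled 24 h after last dose. Apo-A1 by ELISA with rabbit anti-rat primary, alkaline phosphatase-conjugated anti-rabbit IgG and p-nitrophenyl phosphate substrate. HDL-C by FPLC fractionation. Mean ± SEM, six per group.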

Rattus norvegicus [2] = test: Effect of compound on serum apolipoprotein A1 concentration in chow-fed male rats at a dose of 50 mg/kg/day; assay type: functional, organism-based; method in brief: as §1
Rattus norvegicus [3] = test: Effect of compound on high-density lipoprotein cholesterol levels in 4th group of normal chow-fed male rats after a dose of 10 mg/kg/day; assay type: functional, organism-based
Cricetinae gen. sp. [4] = test: Effect of compound on thyroxine levels in 3rd group of cholesterol-fed male hamsters at 30 mg/kg/day after 14 days of treatment; conditions: Mesocricetus auratus
Rattus norvegicus [5] = test: Effect of compound on total plasma cholesterol levels in 5th group of normal chow-fed male rats after a dose of 20 mg/kg/day; assay type: functional, organism-based
Method in brief: (§2)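 Male Sprague–Dawley CD rats (60–80 g) on Purina 5001 chow with a reverse 12 h light/dark cycle. Dosed once daily by oral gavage for 4 days, suspended in 1.3% Tween 80 / 0.25% CMC. Fasted overnight and bled 24 h after the last dose. Serum TC and glycerol-blanked TG measured enzymatically; VLDL-C by FPLC fractionation with cholesterol assay. n=6, mean ± SEM.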

Rattus norvegicus [6] = test: Effect of compound on alanine aminotransferase (ALT) levels in 5th group of normal chow-fed male rats after a dose of 20 mg/kg/day; assay type: functional, organism-based
Method in brief: (§3)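 Male Sprague–Dawley CD rats (60–80 g) on standard chow under a reversed 12 h light/dark cycle. Compound was suspended in 1.3% Tween 80/0.25% CMC and given as a single daily oral gavage dose for 4 days. Rats were fasted overnight and killed 24 h after the last dose. Serum ALT, AST, ALKP and LDH were read on a clinical analyzer. Weight gain was start versus end weight. Mean ± SEM, n = 6.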

Rattus norvegicus [7] = test: Percent change in high-density lipoprotein cholesterol following oral administration of compound in normal chow-fed rats at 100 mg/kg/day for 4 days; assay type: functional
Method in brief: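 Chow-fed male Sprague–Dawley CD rats, 60–80 g, gavaged 100 mg/kg/day for 4 days in 1.3% Tween 80/0.25% CMC. Fasted overnight, bled 24 h after the last dose. Total cholesterol and glycerol-blanked triglycerides read enzymatically; lipoproteins by FPLC with cholesterol per fraction. % change versus control; six per group, p < 0.05.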

Cricetinae gen. sp. [8] = test: Effect of compound on lactic dehydrogenase (LDH) levels in 1st group of cholesterol-fed male hamsters at 3 mg/kg/day after 14 days of treatment; conditions: Mesocricetus auratus
Rattus norvegicus [9] = test: Effect of compound on aspartate aminotransferase (AST) levels in 3rd group of normal chow-fed male rats after a dose of 5 mg/kg/day; assay type: functional, organism-based; method in brief: as §3
Rattus norvegicus [10] = test: Effect of compound on low-density lipoprotein cholesterol levels in 4th group of normal chow-fed male rats after a dose of 10 mg/kg/day; assay type: functional, organism-based
Method in brief: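 Male Sprague–Dawley CD rats, 60–80 g, on standard chow with reverse 12 h light/dark cycle. One oral gavage dose daily for 4 days, suspended in 1.3% Tween 80 and 0.25% CMC. Fasted overnight; sacrificed 24 h after the last dose. Serum TC on clinical analyzer, lipoproteins by FPLC with cholesterol per fraction, T4 on analyzer. Mean ± SEM, six rats per group.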

[11] = Effect on serum lipids in 4th group of cholesterol-fed male hamsters at 100 mg/kg/day after 14 days of treatment was evaluated as ratio of total cholesterol levels to high-density lipoprotein cholesterol levels; assay type: functional
Method in brief: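 Male Syrian Golden hamsters on chow plus 0.25% cholesterol, 2 weeks before and during dosing. Oral gavage for 14 days in 2% Tween 80/saline. Fasted 4 h before sacrifice. Serum total cholesterol measured enzymatically; HDL-C from cholesterol in FPLC lipoprotein fractions; TC/HDL-C ratio calculated. Six per group, mean ± SEM.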

Cricetinae gen. sp. [12] = test: Effect of compound on alanine aminotransferase (ALT) levels in 2nd group of cholesterol-fed male hamsters at 10 mg/kg/day after 14 days of treatment; conditions: Mesocricetus auratus
Cricetinae gen. sp. [13] = test: Effect of compound on triglycerides level in 2nd group of cholesterol-fed male hamsters at 10 mg/kg/day after 14 days of treatment; conditions: Mesocricetus auratus
[14] = Effect on serum lipids in 4th group of normal chow-fed male rats after a dose of 10 mg/kg/day was evaluated as ratio of total plasma cholesterol levels to high-density lipoprotein cholesterol levels; assay type: functional
Method in brief: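 Male Sprague–Dawley CD rats, 60–80 g, chow-fed, dosed by oral gavage daily for 4 days in 1.3% Tween 80/0.25% CMC. Fasted overnight, bled 24 h after the last dose. Serum total cholesterol by enzymatic reagent; HDL-C from cholesterol in FPLC fractions; TPC/HDL-C ratio calculated. Six per group, mean ± SEM.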

Rattus norvegicus [15] = test: Effect of compound on aspartate aminotransferase (AST) levels in 4th group of normal chow-fed male rats after a dose of 10 mg/kg/day; assay type: functional, organism-based; method in brief: as §3
Rattus norvegicus [16] = test: Effect of compound on total plasma cholesterol levels in 7th group of normal chow-fed male rats after a dose of 100 mg/kg/day; assay type: functional, organism-based; method in brief: as §2
Cricetinae gen. sp. [17] = test: Percent change in very low-density lipoprotein cholesterol following oral administration of compound in hypercholesterolemic hamsters at 100 mg/kg/day for 14 days; assay type: functional
Method in brief: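 Male Syrian Golden hamsters pre-fed chow plus 0.25% cholesterol for 2 weeks and kept on it. Dosed 100 mg/kg/day by oral gavage in 2% Tween 80/saline for 14 days. Serum total cholesterol and glycerol-blanked triglycerides read enzymatically; lipoproteins separated by FPLC with cholesterol measured in each fraction. % change versus vehicle controls; six per group, p < 0.05.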

Cricetinae gen. sp. [18] = test: Effect of compound on alanine aminotransferase (ALT) levels in 4th group of cholesterol-fed male hamsters at 100 mg/kg/day after 14 days of treatment; conditions: Mesocricetus auratus
Rattus norvegicus [19] = test: Effect of compound on relative liver weight in 5th group of normal chow-fed male rats after a dose of 20 mg/kg/day; assay type: functional
Method in brief: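 Chow-fed male Sprague–Dawley CD rats, 60–80 g, dosed by oral gavage once daily for 4 days in 1.3% Tween 80/0.25% CMC. Fasted overnight and sacrificed 24 h after the last dose. Liver weight expressed as % of body weight at termination. Six per group, mean ± SEM.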

Structure (SMILES): CCN1CC(=O)N(c2cc(Cl)ccc2C)C1=S
- Serum level (Rattus norvegicus [1]): 96.4 mg/dL
- Serum level (Rattus norvegicus [2]): 88.8 mg/dL
- Serum level (Rattus norvegicus [3]): 61 mg/dL
- Serum level (Cricetinae gen. sp. [4]): 4.73 µg/dL
- Serum level (Rattus norvegicus [5]): 84 mg/dL
- Level (Rattus norvegicus [6]): 78 U l-1
- Change (Rattus norvegicus [7]): 89.1%
- Level (Cricetinae gen. sp. [8]): 1230 U l-1
- Level (Rattus norvegicus [9]): 216 U l-1
- Serum level (Rattus norvegicus [10]): 8.1 mg/dL
- Ratio [11]: 1.95
- Level (Cricetinae gen. sp. [12]): 134 U l-1
- Serum level (Cricetinae gen. sp. [13]): 455 mg/dL
- Ratio [14]: 1.39
- Level (Rattus norvegicus [15]): 182 U l-1
- Serum level (Rattus norvegicus [16]): 118 mg/dL
- Change (Cricetinae gen. sp. [17]): -33.4%
- Level (Cricetinae gen. sp. [18]): 639 U l-1
- Relative liver weight (Rattus norvegicus [19]): 4.3%
